In ChEMBL document CHEMBL5653631, “A Potent and Selective ULK1 Inhibitor Suppresses Autophagy and Sensitizes Cancer Cells to Nutrient Stress” (iScience, 2018):
Values belong to the compound of their own block, whether it stands above or below them.

What was measured:
[1] = molecular target: Activated CDC42 kinase 1 (Homo sapiens) (UniProt Q07912); test: Inhibition of human recombinant ACK at 500 nM in presence of ATP by radiometric assay relative to control
Procedure, shortened: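 Panel of 327 recombinant human kinases in radiometric activity assays, each screened in duplicate at a single inhibitor concentration; percent activity remaining relative to vehicle control, percent inhibition taken as 100 minus activity remaining.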

[2] = molecular target: T1, Eukaryotic translation initiation factor 2-alpha kinase 3 (Homo sapiens) (UniProt Q9NZJ5); test: Inhibition of human recombinant PEK at 15 nM in presence of ATP by radiometric assay relative to control
T1 sequence (whole entry): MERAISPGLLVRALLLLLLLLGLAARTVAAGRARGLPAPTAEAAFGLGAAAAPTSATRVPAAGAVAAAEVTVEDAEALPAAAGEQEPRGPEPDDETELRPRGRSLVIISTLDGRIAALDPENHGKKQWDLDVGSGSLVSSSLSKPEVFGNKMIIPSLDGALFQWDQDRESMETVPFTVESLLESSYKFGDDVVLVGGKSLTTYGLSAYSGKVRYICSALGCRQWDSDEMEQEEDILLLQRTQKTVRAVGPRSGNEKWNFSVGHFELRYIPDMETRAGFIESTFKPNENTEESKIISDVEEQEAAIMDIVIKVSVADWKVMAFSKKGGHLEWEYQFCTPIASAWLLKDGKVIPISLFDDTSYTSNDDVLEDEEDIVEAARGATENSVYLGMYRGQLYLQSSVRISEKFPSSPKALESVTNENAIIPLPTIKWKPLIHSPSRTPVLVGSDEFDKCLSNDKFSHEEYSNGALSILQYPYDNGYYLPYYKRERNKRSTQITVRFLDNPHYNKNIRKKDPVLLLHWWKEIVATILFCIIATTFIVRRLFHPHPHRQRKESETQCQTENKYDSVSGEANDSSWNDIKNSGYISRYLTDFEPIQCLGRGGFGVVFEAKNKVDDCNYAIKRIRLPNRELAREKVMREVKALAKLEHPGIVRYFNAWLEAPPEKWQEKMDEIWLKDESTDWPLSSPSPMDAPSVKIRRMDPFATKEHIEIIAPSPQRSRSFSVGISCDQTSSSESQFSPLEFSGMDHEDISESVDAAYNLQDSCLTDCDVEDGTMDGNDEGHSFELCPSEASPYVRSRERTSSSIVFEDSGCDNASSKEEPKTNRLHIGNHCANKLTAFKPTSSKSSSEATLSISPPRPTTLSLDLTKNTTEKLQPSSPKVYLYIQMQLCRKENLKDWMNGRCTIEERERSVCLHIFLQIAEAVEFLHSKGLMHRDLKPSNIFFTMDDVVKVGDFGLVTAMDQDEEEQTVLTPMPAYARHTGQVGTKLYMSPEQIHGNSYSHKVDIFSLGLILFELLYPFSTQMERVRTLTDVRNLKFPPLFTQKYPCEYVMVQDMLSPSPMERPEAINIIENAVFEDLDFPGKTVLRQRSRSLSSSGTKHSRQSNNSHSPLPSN

[3] = molecular target: T2, Discoidin domain-containing receptor 2 (Homo sapiens) (UniProt Q16832); test: Inhibition of human recombinant DDR2 at 15 nM related to control ULK1
T2 sequence (whole entry): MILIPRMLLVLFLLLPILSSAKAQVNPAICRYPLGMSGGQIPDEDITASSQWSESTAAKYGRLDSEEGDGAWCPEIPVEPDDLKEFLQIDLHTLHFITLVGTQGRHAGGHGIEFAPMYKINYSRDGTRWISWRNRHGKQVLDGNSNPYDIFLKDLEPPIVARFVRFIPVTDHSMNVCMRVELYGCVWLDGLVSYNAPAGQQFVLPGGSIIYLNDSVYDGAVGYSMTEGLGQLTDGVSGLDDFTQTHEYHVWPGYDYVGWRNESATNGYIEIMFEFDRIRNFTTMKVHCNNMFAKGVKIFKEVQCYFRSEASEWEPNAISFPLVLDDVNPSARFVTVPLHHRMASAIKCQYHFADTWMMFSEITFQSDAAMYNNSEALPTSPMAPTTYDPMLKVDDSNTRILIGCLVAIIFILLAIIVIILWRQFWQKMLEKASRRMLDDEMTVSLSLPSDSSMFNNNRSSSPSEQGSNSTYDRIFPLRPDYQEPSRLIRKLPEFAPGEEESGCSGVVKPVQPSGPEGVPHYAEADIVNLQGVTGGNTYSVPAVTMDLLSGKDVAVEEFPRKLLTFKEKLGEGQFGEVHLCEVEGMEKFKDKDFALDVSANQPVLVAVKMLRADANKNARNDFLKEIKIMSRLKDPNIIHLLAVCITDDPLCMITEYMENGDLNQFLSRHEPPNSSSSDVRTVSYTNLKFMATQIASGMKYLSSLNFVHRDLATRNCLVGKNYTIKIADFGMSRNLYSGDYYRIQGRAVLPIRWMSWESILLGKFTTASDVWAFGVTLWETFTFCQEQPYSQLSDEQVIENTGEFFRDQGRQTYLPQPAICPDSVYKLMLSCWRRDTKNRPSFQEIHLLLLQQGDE

[4] = molecular target: Serine/threonine-protein kinase pim-1 (Homo sapiens) (UniProt P11309); test: Inhibition of human recombinant PIM1 at 15 nM related to control ULK1
Chain of Serine/threonine-protein kinase pim-1 (Homo sapiens) (P11309 whole entry, looked up): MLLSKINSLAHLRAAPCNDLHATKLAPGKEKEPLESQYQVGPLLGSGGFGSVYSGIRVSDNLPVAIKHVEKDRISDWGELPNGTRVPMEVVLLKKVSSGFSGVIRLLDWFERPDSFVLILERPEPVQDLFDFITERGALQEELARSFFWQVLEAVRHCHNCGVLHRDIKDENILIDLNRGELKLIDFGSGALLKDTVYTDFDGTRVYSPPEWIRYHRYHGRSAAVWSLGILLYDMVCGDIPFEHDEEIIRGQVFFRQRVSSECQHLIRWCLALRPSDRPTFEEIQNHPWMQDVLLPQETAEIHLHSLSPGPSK

[5] = molecular target: Angiopoietin-1 receptor (Homo sapiens) (UniProt Q02763); test: Inhibition of human recombinant Tie2 at 15 nM related to control ULK1
Chain of Angiopoietin-1 receptor (Homo sapiens) (Q02763 whole entry): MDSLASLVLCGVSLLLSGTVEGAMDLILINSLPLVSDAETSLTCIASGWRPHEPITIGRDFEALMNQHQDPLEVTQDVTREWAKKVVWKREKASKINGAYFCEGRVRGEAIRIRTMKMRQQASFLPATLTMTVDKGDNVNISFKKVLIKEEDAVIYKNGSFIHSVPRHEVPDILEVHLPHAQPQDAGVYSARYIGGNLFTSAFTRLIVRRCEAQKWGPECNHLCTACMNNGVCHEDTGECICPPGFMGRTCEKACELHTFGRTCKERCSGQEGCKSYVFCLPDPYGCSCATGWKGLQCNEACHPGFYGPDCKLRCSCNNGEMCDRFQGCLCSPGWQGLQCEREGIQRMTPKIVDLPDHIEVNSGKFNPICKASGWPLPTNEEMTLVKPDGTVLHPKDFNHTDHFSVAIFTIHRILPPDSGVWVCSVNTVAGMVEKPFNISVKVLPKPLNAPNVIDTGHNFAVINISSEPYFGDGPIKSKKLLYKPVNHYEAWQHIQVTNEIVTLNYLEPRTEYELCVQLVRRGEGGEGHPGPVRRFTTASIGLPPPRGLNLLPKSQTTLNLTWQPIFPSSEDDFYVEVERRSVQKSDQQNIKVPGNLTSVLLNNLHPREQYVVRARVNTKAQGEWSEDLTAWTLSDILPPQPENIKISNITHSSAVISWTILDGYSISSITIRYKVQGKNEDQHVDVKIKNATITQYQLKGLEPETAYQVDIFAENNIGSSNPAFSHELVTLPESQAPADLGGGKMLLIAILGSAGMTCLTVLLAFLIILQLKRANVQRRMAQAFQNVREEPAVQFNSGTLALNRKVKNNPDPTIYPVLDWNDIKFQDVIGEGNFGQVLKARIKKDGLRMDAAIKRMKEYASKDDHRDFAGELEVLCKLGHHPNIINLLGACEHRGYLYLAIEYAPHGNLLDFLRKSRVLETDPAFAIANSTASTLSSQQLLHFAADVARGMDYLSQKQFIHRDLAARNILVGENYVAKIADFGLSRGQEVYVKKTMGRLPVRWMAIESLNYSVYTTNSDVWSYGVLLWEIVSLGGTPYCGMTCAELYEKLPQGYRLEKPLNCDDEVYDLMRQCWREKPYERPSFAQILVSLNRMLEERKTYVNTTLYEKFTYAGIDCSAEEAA

[6] = molecular target: Serine/threonine-protein kinase 32A (Homo sapiens) (UniProt Q8WU08); test: Inhibition of human recombinant YANK1 at 15 nM related to control ULK1
Chain of Serine/threonine-protein kinase 32A (Homo sapiens) (Q8WU08 whole entry): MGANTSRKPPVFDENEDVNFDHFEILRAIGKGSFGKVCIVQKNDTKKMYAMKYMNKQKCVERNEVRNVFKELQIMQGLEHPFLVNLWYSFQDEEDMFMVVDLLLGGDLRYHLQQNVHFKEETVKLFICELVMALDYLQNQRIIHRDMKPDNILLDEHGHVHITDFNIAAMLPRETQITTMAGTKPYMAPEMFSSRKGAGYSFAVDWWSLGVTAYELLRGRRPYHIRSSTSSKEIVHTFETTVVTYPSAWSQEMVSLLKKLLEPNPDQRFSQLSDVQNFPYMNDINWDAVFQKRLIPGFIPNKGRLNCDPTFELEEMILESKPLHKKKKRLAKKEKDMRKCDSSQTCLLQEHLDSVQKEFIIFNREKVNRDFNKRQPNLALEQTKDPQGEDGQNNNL

[7] = molecular target: Angiopoietin-1 receptor (Homo sapiens) (UniProt Q02763); test: Inhibition of human recombinant Tie2 at 40 nM in presence of ATP by radiometric assay relative to control
[8] = molecular target: T3, Activin receptor type-1B (Homo sapiens) (UniProt P36896); test: Inhibition of human recombinant ALK4 at 40 nM related to control ULK1
T3 sequence (whole entry): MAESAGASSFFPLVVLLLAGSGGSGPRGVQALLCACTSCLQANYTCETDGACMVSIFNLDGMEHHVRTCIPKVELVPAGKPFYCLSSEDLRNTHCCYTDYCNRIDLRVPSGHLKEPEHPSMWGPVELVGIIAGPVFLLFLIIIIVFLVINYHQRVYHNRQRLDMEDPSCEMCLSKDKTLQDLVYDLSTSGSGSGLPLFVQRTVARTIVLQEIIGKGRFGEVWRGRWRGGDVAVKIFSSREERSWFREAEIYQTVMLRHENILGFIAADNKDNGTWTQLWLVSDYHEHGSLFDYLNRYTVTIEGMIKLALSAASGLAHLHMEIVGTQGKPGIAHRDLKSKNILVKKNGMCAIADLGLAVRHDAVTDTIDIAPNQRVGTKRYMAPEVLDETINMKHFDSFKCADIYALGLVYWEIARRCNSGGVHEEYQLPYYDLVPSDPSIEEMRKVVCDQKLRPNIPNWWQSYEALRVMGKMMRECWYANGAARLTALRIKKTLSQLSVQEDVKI
Procedure, shortened: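 Radiometric activity assays in a panel of 327 human recombinant kinases, each run in duplicate at one inhibitor concentration. Activity remaining is expressed as percent of vehicle control, and percent inhibition is calculated as 100% minus percent activity remaining.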

Chain of Activated CDC42 kinase 1 (Homo sapiens) (Q07912 whole entry, looked up): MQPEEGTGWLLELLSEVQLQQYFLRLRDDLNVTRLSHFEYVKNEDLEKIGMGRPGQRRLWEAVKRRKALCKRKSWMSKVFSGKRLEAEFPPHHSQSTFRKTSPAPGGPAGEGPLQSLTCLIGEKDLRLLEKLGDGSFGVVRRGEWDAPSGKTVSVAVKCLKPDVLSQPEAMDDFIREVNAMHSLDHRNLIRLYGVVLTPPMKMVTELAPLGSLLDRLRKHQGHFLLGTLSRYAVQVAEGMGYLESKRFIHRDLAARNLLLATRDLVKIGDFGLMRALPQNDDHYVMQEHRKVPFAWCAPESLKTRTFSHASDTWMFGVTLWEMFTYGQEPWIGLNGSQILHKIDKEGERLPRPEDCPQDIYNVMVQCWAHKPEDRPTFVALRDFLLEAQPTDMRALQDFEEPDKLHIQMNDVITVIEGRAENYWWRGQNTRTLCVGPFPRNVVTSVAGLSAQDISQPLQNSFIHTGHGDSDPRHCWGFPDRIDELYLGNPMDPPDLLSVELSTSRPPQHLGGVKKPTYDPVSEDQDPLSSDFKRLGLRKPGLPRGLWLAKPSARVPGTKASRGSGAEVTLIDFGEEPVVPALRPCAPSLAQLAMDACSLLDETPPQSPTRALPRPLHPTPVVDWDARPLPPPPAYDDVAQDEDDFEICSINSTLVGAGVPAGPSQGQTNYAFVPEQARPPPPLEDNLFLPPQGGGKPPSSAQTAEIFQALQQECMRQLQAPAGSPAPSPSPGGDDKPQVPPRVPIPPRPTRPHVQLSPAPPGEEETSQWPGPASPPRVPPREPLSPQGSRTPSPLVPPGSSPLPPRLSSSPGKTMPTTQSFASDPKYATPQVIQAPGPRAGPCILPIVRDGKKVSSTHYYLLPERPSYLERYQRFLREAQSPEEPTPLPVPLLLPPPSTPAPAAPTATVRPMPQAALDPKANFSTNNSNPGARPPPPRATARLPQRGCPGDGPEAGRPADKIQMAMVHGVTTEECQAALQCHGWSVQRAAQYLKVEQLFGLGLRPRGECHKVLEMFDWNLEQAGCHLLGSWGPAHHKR

inhibition [1]: 31%
Compound: CNC(=O)c1ccccc1Oc1nc(Nc2cc(OC)c(OC)c(OC)c2)ncc1Br

inhibition [2]: 0% | fold change (FC) [3]: 0 | fold change (FC) [4]: 0.16 | fold change (FC) [5]: 0 | fold change (FC) [6]: 0.02
Compound: CC(C)[C@H](NC(=O)c1cc(-c2cnn3cc(-c4ccc(OCCN5CCCCC5)cc4)cnc23)cs1)C(F)(F)F

inhibition [7]: 0% | fold change (FC) [8]: 0
Compound: O=C(N[C@@H](C1CC1)C(F)(F)F)c1cc(-c2cnn3cc(-c4ccc(F)cc4)cnc23)cs1
